Laboratory results from ChEMBL document CHEMBL1140775, “Low-density lipoprotein (LDL)-antioxidant lignans from Myristica fragrans seeds” (Bioorg Med Chem Lett, 2008).
Calls of active or inactive are those of the source. The calls are words filed in the database; no cut-off is given here.

Legend:
Assay type in all cases: functional
[1] = Antioxidant activity assessed as inhibition of LDL-oxidation at 20 uM by TBARS assay
Method in brief: (§1)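 Copper-mediated oxidation of human plasma LDL (120 µg/mL); oxidation quantified by TBARS formation. Mean of two independent experiments, each in duplicate.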

[2] = Antioxidant activity against LDL-oxidation by TBARS assay; method in brief: as §1
[3] = Antioxidant activity against LDL-oxidation assessed as conjugated diene formation lag time at 3.0 uM
Method in brief: (§2)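 Human plasma LDL (120 µg protein/mL) oxidized with 5 µM CuSO4, with or without compound; conjugated diene formation read as absorbance at 234 nm every 10 min for 4 h. Lag time taken as elapsed time before onset of rapid conjugated hydroperoxide formation.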

[4] = Antioxidant activity against LDL-oxidation assessed as conjugated diene formation lag time at 1.0 uM; method in brief: as §2
[5] = Antioxidant activity assessed as inhibition of apoB100 fragmentation at 10 uM by SDS-PAGE method
Method in brief: (§3)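 Human LDL in PBS incubated 4 h at 37 °C with 5 µM CuSO4 with or without compound. About 2.0 µg LDL protein run on 7.5% SDS-PAGE, Coomassie-stained, densitometrically scanned; apoB-100 band area given as absorbance units per mm.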

[6] = Antioxidant activity assessed as inhibition of copper-mediated LDL-oxidation at 20 uM by relative electrophoretic mobility method
Method in brief: (§4)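 LDL (120 µg/mL in PBS) incubated 12 h at 37 °C with 5 µM CuSO4 with or without compound. About 2.0 µg LDL protein run on 0.7% agarose gel, Coomassie-stained, densitometrically scanned; migration distance measured, protection expressed relative to native and fully oxidized LDL.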

[7] = Antioxidant activity assessed as inhibition of copper-mediated LDL-oxidation at 10 uM by relative electrophoretic mobility method; method in brief: as §4
THP-1 [8] = assay: Antioxidant activity against LDL-oxidation in human THP1 cells assessed as malondialdehyde level per mg of LDL protein at 1 uM
Method in brief: (§5)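 PMA-differentiated THP-1 macrophages incubated 24 h at 37 °C in serum-free RPMI 1640 with LDL (100 µg/mL) and 2 µM Cu2+, with or without compound. TBARS measured directly in harvested medium, expressed as MDA nmol/mg LDL protein; mean ± SD, n = 3.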

[9] = Antioxidant activity assessed as inhibition of apoB100 fragmentation at 20 uM by SDS-PAGE method; method in brief: as §3
THP-1 [10] = assay: Antioxidant activity against LDL-oxidation in human THP1 cells assessed as malondialdehyde level per mg of LDL protein at 5 uM; method in brief: as §5

Compound | IC50 [2] [µM] | inhibition [1] [%] | other results
C[C@H](Cc1ccc2c(c1)OCO2)[C@H](C)Cc1ccc2c(c1)OCO2 |  | 0 | Activity [2]: inactive
CC(C)(Sc1cc(C(C)(C)C)c(O)c(C(C)(C)C)c1)Sc1cc(C(C)(C)C)c(O)c(C(C)(C)C)c1 [PROBUCOL] | 3.1 | 92 | Activity [3]: 67 min
COc1cc(C(OC)C(C)C(C)Cc2ccc3c(c2)OCO3)ccc1O (centres undefined) | 7.9 | 28.9 | 
COc1cc([C@H]2c3cc4c(cc3C[C@@H](C)[C@@H]2C)OCO4)ccc1O | 7.3 | 40.9 | 

More lines, main results first:

IC50 [2] [µM] | Compound | inhibition [1] [%] | other results
3.6 | COc1cc(C[C@H](C)[C@H](C)Cc2ccc(O)c(O)c2)ccc1O | 91 | 
6.3 | COc1cc([C@@H](O)[C@H](C)[C@H](C)Cc2ccc3c(c2)OCO3)ccc1O | 45.7 | 
2.6 | COc1cc(C[C@@H](C)[C@@H](C)Cc2ccc(O)c(OC)c2)ccc1O [MESODIHYDROGUAIARETIC ACID] | 93 | Activity [4]: 140 min; inhibition [5]: 54%; inhibition [6]: 82%; inhibition [7]: 72%; Activity (THP-1 [8]): 306.3 nmol; inhibition [9]: 93%; Activity (THP-1 [10]): 35.2 nmol
7.5 | COc1cc(C[C@H](C)[C@H](C)Cc2ccc3c(c2)OCO3)ccc1O [AUSTROBAILIGNAN 6] | 64.5 | 
